Only some compounds are listed: those with a hit (about 2.4% of all), similar ones and a draw of the others.
aDG glyco up = increases alpha dystroglycan glycosylation; Pro5-aDG cells, alpha-DG glycosylation AlphaScreen (IIH6); 0% Pro5, 100% B10-LARGE cell signal; AID 624168; activation, % at 10 µM; actives 0.22% (n = 360,000);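 active = activation of at least 8% versus controls, or a plate z-score of at least 8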;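 note: Pro5 are CHO cells carrying HIG-tagged alpha-DG that lacks glycosylation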
NTR1 ag = NTR1 (human) agonism; NTR1-U2OS beta-arrestin-GFP spot imaging, agonist mode; P30989; activation, % at 20 µM; actives 0.17% (n = 330,000);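 active = activation at or above 40% of the spot to cytoplasm intensity ratio, with at least 20 cells analyzed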;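 note: 0% = DMSO without peptide and 100% = 100 nM NTR1 peptide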
Target sequence (P30989 whole entry, looked up): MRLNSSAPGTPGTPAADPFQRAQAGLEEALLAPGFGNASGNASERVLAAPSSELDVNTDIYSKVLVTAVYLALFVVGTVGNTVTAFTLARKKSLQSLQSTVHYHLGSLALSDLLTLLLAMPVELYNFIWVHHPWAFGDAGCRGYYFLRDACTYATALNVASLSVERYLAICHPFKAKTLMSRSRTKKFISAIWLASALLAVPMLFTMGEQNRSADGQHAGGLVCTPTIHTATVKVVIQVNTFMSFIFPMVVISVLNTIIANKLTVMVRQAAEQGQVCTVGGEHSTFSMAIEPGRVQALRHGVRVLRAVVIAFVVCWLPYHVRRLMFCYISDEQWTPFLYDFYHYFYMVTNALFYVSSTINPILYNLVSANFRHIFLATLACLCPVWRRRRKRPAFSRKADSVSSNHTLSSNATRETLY
TAG inh = triacylglycerol accumulation inhibition; H9c2 cells, Nile Red lipid (TAG) fluorescence; cells loaded with 200 µM oleic acid; inhibition, % at 12.5 µM; actives 0.66% (n = 230,000); AID 651582;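 active = pattern-corrected inhibition of lipid staining of at least 50% with the nuclear-stain viability signal not falling by more than 50%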;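 note: 0% = DMSO wells and 100% = triacsin C control wells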
MC4R ag barr = human MC4R agonism via beta-arrestin; P32245; U2OS MC4R beta-arrestin complementation, luminescence; percent of melanotan II response, DMSO zero; activation, % at 8.9 µM; actives 0.98% (n = 360,000);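 active = activation above a per-plate cutoff, the mean activation of sample wells on that plate plus 3 SD, cut at about 8% in these data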
TbMetRS inhib = blocks T. brucei methionyl-tRNA synthetase activity; inhibition, % at 11.9 µM; purified T. brucei MetRS, ATP depletion, Kinase-Glo luminescence; actives 0.4% (n = 360,000);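 active = inhibition above a per-plate cutoff of the control wells' mean inhibition plus 3 SD, cut at about 5.5% in these data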;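 note: 0% = DMSO wells median and 100% = median of wells with control inhibitor compound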
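Dosing: 11.9 µM single point; system: parasite MetRS enzyme; technique: luminescence of leftover ATP; times: 15 min enzyme-compound preincubation, 2 h reaction, 10 min detection, 25 °C; replicates: each compound tested once; read-out basis: percent inhibition relative to median high and low control wells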
MC4R antag cAMP = human MC4R antagonism in cAMP assay. P32245. AID 540295. inhibition, % at 6.5 µM. actives 0.48% (n = 360,000). MC4R-expressing cells, MTII-stimulated cAMP, LANCE TR-FRET;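 active = inhibition above its plate's cutoff, the mean of tested wells on that plate plus 3 SD, cut at about 29% in these data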;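 note: 0% = Melanotan II alone and 100% = Melanotan II plus saturating MCL0020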
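Material: human MC4R-expressing U2OS cells. Probe or stimulus: Melanotan II challenge. Dosing: 6.5 µM single dose. Times: 30-min compound, 1-h challenge, 1-h detection, room temperature. Technique: TR-FRET with Eu-cAMP and labeled anti-cAMP, 671 nm. Replication: singlicate.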
MC4R barr ag = human MC4R beta-arrestin agonism confirmation; shares compounds with MC4R ag barr; U2OS MC4R beta-arrestin recruitment, luminescence; scaled DMSO 0%, Melanotan II 100%; activation, % at 8.9 µM; actives 31% (n = 2,400);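 active = mean activation across replicates above the hit cutoff set in the earlier primary screen, cut at about 8% in these data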
MOR-DOR barr ag = OPRM1-OPRD1 heterodimer agonism counter-screen; activation, % at 9.2 µM; U2OS PathHunter beta-arrestin, beta-gal luminescence; percent of deltorphin B response, DMSO zero; shares compounds with MC4R ag barr; actives 5.8% (n = 2,400);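 active = mean activation across replicates exceeds the hit threshold derived in the earlier primary screen, cut at about 18% in these data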;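 note: 100% = deltorphin B at 0.9 µM final and 0% = DMSO alone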
* marks the source's active call; other numbers are inactive results.

Screening COc1ccc(Cc2nnc(NC(=O)CSc3ccc(C)cc3)s2)cc1 returned aDG glyco up 0, NTR1 ag 4, MC4R ag barr 8, TbMetRS inhib 0 and MC4R antag cAMP 3.
For CN1NC(c2ccccc2)NN(C)C1=O the results were aDG glyco up 0 and TbMetRS inhib -2.
Screening Cc1cc(CSc2ccccc2)ccc1NC(=O)c1ccc(Cl)c([N+](=O)[O-])c1 returned aDG glyco up 0, NTR1 ag -4, TAG inh 38, MC4R ag barr 22*, TbMetRS inhib 0, MC4R antag cAMP 11, MC4R barr ag 3 and MOR-DOR barr ag 5.
`COc1ccc2[nH]c(C(=O)N3CCC(Cc4ccccc4)CC3)cc2c1` gave aDG glyco up 0, NTR1 ag 2, MC4R ag barr 2, TbMetRS inhib 0 and MC4R antag cAMP 12.
`COC(=O)c1ccc(C2C(Oc3ccccc3)C(=O)N2CCc2ccc(F)cc2)cc1` (centres undefined) gave aDG glyco up 0, NTR1 ag 15, MC4R ag barr 20*, TbMetRS inhib 0, MC4R antag cAMP 11, MC4R barr ag 3 and MOR-DOR barr ag 5.
CCOC1=C2[C@@H](CN(S(=O)(=O)c3ccc(C)cc3)[C@H]2c2cccc3ccccc23)[C@H]2C(=O)NC(=O)[C@H]2C1 was read as aDG glyco up 0 and TbMetRS inhib -1.
Screening NC(=O)c1c(NC(=O)Cn2nc(C(=O)O)c3ccccc3c2=O)sc2c1CCCC2 returned aDG glyco up 0, NTR1 ag 33, TAG inh -9, MC4R ag barr 10*, TbMetRS inhib -1, MC4R antag cAMP 2, MC4R barr ag 8 and MOR-DOR barr ag 4.
`CCCCOC(=O)Nc1nnc(/C=C/c2ccc(OC)cc2)s1` gave aDG glyco up 0, NTR1 ag 0, MC4R ag barr 21*, TbMetRS inhib 0, MC4R antag cAMP 5, MC4R barr ag 7 and MOR-DOR barr ag 7.
`CCCCC[C@@H](C)N1C[C@@H](COCc2ccccc2)Oc2cc(N3CC[C@H](N(C)C)C3)ccc2S1(=O)=O` gave aDG glyco up 0 and TbMetRS inhib -1.
Screening CCOC(=O)N1CCN(C(=O)c2ccc3c(=O)n(-c4ccccc4F)c(=S)[nH]c3c2)CC1 returned aDG glyco up 0, NTR1 ag 1, TAG inh -22, MC4R ag barr 0, TbMetRS inhib -1 and MC4R antag cAMP 1.
`Cc1cccc(NC(=O)c2oc(=O)c3ccccc3c2-c2ccccc2)c1C` gave aDG glyco up 0, NTR1 ag 3, MC4R ag barr 11*, TbMetRS inhib -1, MC4R antag cAMP 10, MC4R barr ag 1 and MOR-DOR barr ag 3.
CC1(C(=O)NCc2cccc3ccccc23)CCN1C(=O)Cc1ccc(-c2ccccc2)cc1 (centres undefined) was read as aDG glyco up 0, TAG inh -23, MC4R ag barr 0, TbMetRS inhib 0 and MC4R antag cAMP 12.
`Cc1ccsc1/C=N/Nc1nc2ccccc2s1` gave aDG glyco up 0, NTR1 ag 25, MC4R ag barr 9.9*, TbMetRS inhib -1, MC4R antag cAMP -6, MC4R barr ag -1 and MOR-DOR barr ag 6.
For COc1ccc2nc(NC(=O)c3ccc(-n4nc(C)cc4C)cc3)sc2c1 the results were aDG glyco up 0, NTR1 ag 9, MC4R ag barr 20*, TbMetRS inhib 0, MC4R antag cAMP -2, MC4R barr ag -3 and MOR-DOR barr ag 8.
C[C@]12c3[nH]c4ccc(Cl)cc4c3CCN1C(=O)[C@@H](CC(=O)NCc1cccc(C(F)(F)F)c1)C[C@@H]2C(=O)N1CCOCC1 was read as aDG glyco up 0, NTR1 ag 9, TAG inh 29, MC4R ag barr 3, TbMetRS inhib 0 and MC4R antag cAMP 1.
For COc1ccc(CCC(=O)N2c3ccccc3N=C(c3ccc4c(c3)OCO4)C2C(=O)NCc2ccccc2)cc1 (centres undefined) the results were aDG glyco up 0 and TbMetRS inhib -1.
Screening O=C(COC(=O)c1cc(-c2ccccc2)nc2ccccc12)Nc1ccc2c(c1)OCO2 returned aDG glyco up 0, NTR1 ag 3, MC4R ag barr 16*, TbMetRS inhib -2, MC4R antag cAMP -4, MC4R barr ag 5 and MOR-DOR barr ag 6.
Screening COc1ccc(N2CC(O)=C(c3nc(-c4ccc(F)cc4)cs3)C2=N)cc1Cl returned aDG glyco up 0, NTR1 ag 4, TAG inh 7, MC4R ag barr 11*, TbMetRS inhib 0, MC4R antag cAMP 10, MC4R barr ag 13* and MOR-DOR barr ag 3.
Screening COc1ccc(OC)c(CN2C(=O)CCC2(C)c2nnnn2-c2c(C)cccc2C)c1 (centres undefined) returned aDG glyco up 0 and TbMetRS inhib -1.
For O=C(NC(=S)Nc1ccc(S(=O)(=O)N2CCCCCC2)cc1)c1cccs1 the results were aDG glyco up 0, NTR1 ag 6, TAG inh 8, MC4R ag barr 13*, TbMetRS inhib 0, MC4R antag cAMP 4, MC4R barr ag 9.4* and MOR-DOR barr ag 5.
Screening Cc1ccc2c(Cl)cc(Cl)c(OCC(=O)NC(=O)NCc3ccco3)c2n1 returned aDG glyco up 1, NTR1 ag -1, TAG inh -3, MC4R ag barr 11*, TbMetRS inhib 1, MC4R antag cAMP 12, MC4R barr ag 2 and MOR-DOR barr ag 3.
Screening CCOC(=O)[C@]12CCC=C1N(Cc1cccc3ccccc13)C(=O)[C@H](CC(=O)N1CCN(C(=O)c3ccco3)CC1)C2 returned aDG glyco up 0 and TbMetRS inhib -1.
Cc1ccc(S(=O)(=O)Nc2cc(=O)[nH]c(SCc3ccc(Cl)cc3)n2)cc1 was read as aDG glyco up 0, MC4R ag barr 19*, TbMetRS inhib 0, MC4R antag cAMP 9, MC4R barr ag 7 and MOR-DOR barr ag 2.
